Assay results of several laboratories.
Compare with care: the assays were run in different laboratories.
Cell line: A549
Read-out: cell growth or viability

O=C(N/N=C/CN1CCOCC1)Nc1cc2c(Nc3ccc(F)c(Cl)c3)ncnc2cc1O[C@H]1CCOC1 — IC50 (MTT; 72 h): 5.62 µM
COCCCOc1ccnc(COc2ccc(NC(=O)Nc3cc(F)cc(F)c3)cc2)c1C — IC50 (MTT; 72 h): 44.8 µM
CCCNc1nc(NCCC)nc(Nc2ccc(Br)cc2)n1 — IC50 (SRB; 72 h): 16.1 µM
CC(C)=CCC[C@](C)(O)[C@H]1CC[C@]2(C)[C@@H]1[C@H](O)C[C@@H]1[C@@]3(C)CC[C@H](O[C@@H]4O[C@H](CO)[C@@H](O)[C@H](O)[C@H]4O[C@@H]4O[C@H](CO)[C@@H](O)[C@H](O)[C@H]4O)C(C)(C)[C@@H]3CC[C@]12C — IC50 (MTT; 72 h): > 100 µM
COc1ccc(NC(=O)NNC(=O)c2cccc(Nc3nccc(-c4cccnc4)n3)c2)c(OC)c1 — IC50 (MTT; 24 h): > 40 µM
COc1c(C)cnc(COc2ccc(NC(=O)Nc3ccc(Cl)cc3)cc2)c1C — IC50 (MTT; 72 h): 13.7 µM
CC1=C(O)C(=O)C=C2C1=CC=C1[C@@]2(C)CC[C@@]2(C)[C@@H]3C[C@](C)(C(=O)OCCCCCCCCO)CC[C@]3(C)CC[C@]12C — IC50 (MTT; 48 h): 4.13 µM
c1ccc2cc(-c3nnc(NC4CCCCC4)[nH]3)ccc2c1 — IC50 (48 h): 1.22 µM
COc1cc(N(C)CCN(C)C)c(NC(=O)/C=C/C(C)C)cc1Nc1nc(N2CCc3sccc3C2)c2sccc2n1 — IC50 (MTT): > 50 µM
COc1cc([C@@H]2c3cc4c(cc3[C@@H](O[C@@H]3O[C@@H]5CO[C@@H](C)O[C@H]5[C@H](O)[C@H]3O)[C@H]3COC(=O)[C@H]23)OCO4)cc(OC)c1O — IC50 (MTT; 72 h): 2 µM
CS(=O)(=O)c1ccc(-n2cc(/C=N/N=c3\[nH]c(-c4ccc([N+](=O)[O-])cc4)cs3)c(-c3ccc(Br)cc3)n2)cc1 — IC50 (MTT; 48 h): 68.7 µM
Cc1ccc(C)n1-c1ccc(-c2nnc(-c3ccc(Br)cc3)[nH]2)cc1 — IC50 (MTT; 72 h): 225 µM
COc1ccc(/C=C2\SC(=S)N(CC(=O)Nc3ccccc3)C2=O)cc1 — IC50 (MTT): 25.7 µM
O=C(N/N=C/CN1CCCC1)Nc1cc2c(Nc3ccc(F)c(Cl)c3)ncnc2cc1O[C@H]1CCOC1 — IC50 (MTT; 72 h): 6.48 µM
CN1C(=O)/C(=N\NC(=O)c2cc3ccccc3[nH]2)c2cc(F)ccc21 — IC50: 2.82 µM
Oc1ncnc2cc(Nc3nc(-c4ccc(C(F)(F)F)cc4)cs3)ccc12 — IC50 (MTT): 14.8 µM
COc1cccc2c1C(=O)c1c(O)c3c(c(O)c1C2=O)C[C@@](O)(C(=O)CO)C[C@@H]3O[C@H]1C[C@H](N)[C@H](O)[C@H](C)O1 — IC50 (SRB): 0.62 µM
Cc1ccc(NC(=O)CSc2nnc(Cn3cnc4c3c(=O)n(C)c(=O)n4C)n2-c2ccccc2)c(C)c1 — IC50 (MTT): 7.39 µM
CCC(=O)Nc1cc(Nc2nc(N3CCc4sccc4C3)c3cccnc3n2)c(OC)cc1N(C)C — IC50 (MTT): > 50 µM
COc1ccccc1OCCNC(=O)COc1cccc2[nH]c3ccccc3c12 — IC50 (CCK-8; 72 h): > 100 µM
C=CC(=O)Nc1cc(Nc2nccc(-c3cn(C)c4ccccc34)n2)c(OC)cc1N(C)CCN(C)C — IC50 (MTT): 0.379 µM
COc1ccccc1C#CCNCC(O)COc1cccc2[nH]c3ccccc3c12 (stereo not shown) — IC50 (CCK-8; 72 h): > 100 µM
